KCNQ1 inh – inhibitors of human KCNQ1 channel, primary screen, cell-based, thallium flux, high-throughput | Potassium voltage-gated channel subfamily KQT member 1 (Homo sapiens), P51787 | CHO-K1 KCNQ1, FluxOR thallium flux fluorescence; active compounds read high | B-score at 10 µM | 310,000 tested, 1.3% active;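 active = compounds whose thallium flux B-score, printed positive for inhibition, exceeds three library SD while starting fluorescence stays within three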;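 also: channel opened by potassium depolarization with thallium stimulus after 20 min compound exposure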
Target sequence (P51787 whole entry, looked up): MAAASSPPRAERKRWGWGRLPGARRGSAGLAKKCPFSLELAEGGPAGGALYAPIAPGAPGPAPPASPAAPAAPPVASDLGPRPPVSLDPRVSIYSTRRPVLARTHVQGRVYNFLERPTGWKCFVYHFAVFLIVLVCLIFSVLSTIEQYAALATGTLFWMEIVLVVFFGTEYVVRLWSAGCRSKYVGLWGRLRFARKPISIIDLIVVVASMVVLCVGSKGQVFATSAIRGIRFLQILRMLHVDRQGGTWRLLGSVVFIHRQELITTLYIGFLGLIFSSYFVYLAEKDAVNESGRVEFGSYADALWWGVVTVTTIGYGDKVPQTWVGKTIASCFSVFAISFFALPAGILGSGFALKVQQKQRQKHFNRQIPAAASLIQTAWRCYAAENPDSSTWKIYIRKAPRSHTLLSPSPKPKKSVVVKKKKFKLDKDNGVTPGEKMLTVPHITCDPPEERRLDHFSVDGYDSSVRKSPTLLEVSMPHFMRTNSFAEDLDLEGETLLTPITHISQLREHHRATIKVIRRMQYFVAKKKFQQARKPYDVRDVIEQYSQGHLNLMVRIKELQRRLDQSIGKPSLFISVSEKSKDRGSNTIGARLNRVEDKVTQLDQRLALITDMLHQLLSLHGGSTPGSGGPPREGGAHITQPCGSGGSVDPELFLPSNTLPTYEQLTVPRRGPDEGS
KCNK9 block – KCNK9 potassium channel inhibitors, primary screen, HEK293 cells, thallium flux | Potassium channel subfamily K member 9 (Homo sapiens), Q9NPC2 | 310,000 tested, 1.2% active | B-score at 10 µM | FluxOR thallium flux fluorescence; active compounds read low;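 active = ratio B-score over 3 SD below the library mean, with starting fluorescence within 5 SD of its mean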;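 also: negative B-score means less thallium flux so channel inhibition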
KCNK3 inh – human KCNK3 channel inhibitors, primary screen, CHO cells, FluxOR thallium flux, B-score; Potassium channel subfamily K member 3 (Homo sapiens), O14649; FluxOR fluorescence; active compounds read low; B-score at 10 µM; 340,000 tested, 0.84% active; AID 602410, 2012;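 active = B-score under library mean minus 4 SD, starting fluorescence ratio at most library mean plus 5 SD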;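 also: more negative B-score means stronger inhibition of thallium flux through KCNK3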
KCNQ1 act – potentiators or activators of KCNQ1 channel, primary screen, cell-based, thallium flux, high-throughput; CHO-K1 KCNQ1, thallium flux FluxOR fluorescence; active compounds read high; B-score at 10 µM; AID 2648, 2010; 310,000 tested, 0.35% active;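 active = fluorescence ratio B-score, a plate-corrected score, at least three library SD, with initial intensity B-score within 5 SD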
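Assay system: CHO-K1 cells stably expressing KCNQ1. Medium: assay buffer for compound exposure, DMSO matched across wells. Timing: 37 °C overnight plating, 90-min dark dye load, 20-min compound pretreatment. Signal: kinetic FluxOR fluorescence, 10 s baseline plus 110 s post-stimulus.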
Kir21 inh – inhibitors of mouse Kir2.1 inward-rectifier potassium channel; Inward rectifier potassium channel 2 (Mus musculus), P35561; HEK293-Kir2.1, FluxOR thallium flux fluorescence; active compounds read low; B-score at 10 µM; 310,000 tested, 0.85% active;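 active = fluorescence ratio B-score at or below minus 3 SD of library scores, with starting-brightness B-score within 2 SD, cut at about -4.2 in these data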;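 also: channel flux triggered by added potassium and thallium sulfate stimulus; B-score of peak minus minimum fluorescence over baseline after thallium stimulus; more negative B-score means stronger Kir2.1 block with less thallium influx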
hERG protect – hERG rescue from dofetilide block, primary screen, cell-based, CHO-hERG, FluxOR thallium flux, dofetilide IC70. Voltage-gated inwardly rectifying potassium channel KCNH2 (Homo sapiens), Q12809. dofetilide IC70 present. activation (rescue from dofetilide block), less the hit threshold, % at 10 µM. 310,000 tested, 0.51% active;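 active = activation above the mean of controls blocked by dofetilide plus 5 SD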;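 also: thallium influx through hERG after potassium depolarization seen as dye fluorescence rise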
A number is an active result; . = inactive; / = no result given. Only some compounds are listed: those with a hit (about 3.7% of all), similar ones and a draw of the others.

SMILES | KCNQ1 inh | KCNK9 block | KCNK3 inh | KCNQ1 act | Kir21 inh | hERG protect
CCOC(=O)c1ccccc1NC(=O)CSc1nnc(COc2ccccc2)n1CC | . | . | . | . | -6.2 | .
Cc1ccccc1-c1nc(S(=O)(=O)c2ccc(Br)cc2)c(NCc2cccnc2)o1 | . | . | -9.1 | . | . | .
COc1ccc(C(CNC(=O)c2ccc(C)c(S(=O)(=O)N3CCOCC3)c2)N2CCCC2)cc1 (configuration not stated) | / | / | . | / | / | /
Cc1ccc(-n2c(-c3cc(-c4ccco4)[nH]n3)n[nH]c2=S)c(Br)c1 | 6 | . | . | . | . | .
CC(=O)Nc1ccc(C(=O)OCC(=O)Nc2ccccc2Sc2ccccc2)cc1 | . | -7.18 | . | . | . | .
CNC(=O)c1[nH]cnc1C(=O)Nc1cccc(OC)c1 | . | . | . | . | -4.5 | .
Cc1nnc(SCc2ccccc2F)n1NCc1cccs1 | . | . | . | . | -4.24 | .
CC(C)N(Cc1ccccc1)C(=O)COC(=O)c1c(F)cccc1F | / | / | . | / | / | /
CCOc1ccc(S(=O)(=O)NCc2cccnc2)cc1C(C)C | . | . | . | . | . | .
CC(C)(/C=N/O)/[N+]([O-])=C/c1ccccc1 | 7 | . | . | . | . | .
O=C(Nc1ccc(Br)cc1)c1ccc2c(c1)OCO2 | . | . | . | . | . | .
Cc1ccc(-c2csc3ncnc(SCC(=O)NCc4ccc5c(c4)OCO5)c23)cc1 | . | . | . | . | . | .
CC(C)Oc1cccc(C(=O)C2CCCN(C(=O)c3cncs3)C2)c1 (configuration not stated) | . | . | . | . | . | .
O=C(Nc1ccc(NC(=O)C2CC2)nc1)c1cccnc1 | . | . | . | . | . | 4.9
CNC(=S)N/N=C/C1=CCC2CC1C2(C)C (configuration not stated) | . | . | . | . | . | .
CCOC(=O)C1=C(C)N=c2s/c(=C\c3ccc(OCC(=O)O)c(OC)c3)c(=O)n2C1c1ccc(OC)cc1 (configuration not stated) | . | . | . | . | . | .
O=C(N/N=C/c1ccccn1)c1[nH]c2ccc([N+](=O)[O-])cc2c1-c1ccccc1 | 10 | . | . | . | . | .
CCOC(=O)NC(=S)Nc1ccc(C(C)(C)C)cc1Br | . | . | . | 22 | . | 11
COc1ccc(CCNC(=O)COC(=O)Cc2cccc3ccccc23)cc1 | . | . | . | . | -12 | .
COc1ccc(-c2nc(-c3cccs3)c(-c3cccs3)[nH]2)cc1O | . | . | . | . | -5.6 | .
O=C(Nc1cccc2c1C(=O)NC2=O)c1cccnc1Cl | . | . | . | . | . | 6.1
Cc1ccc(-c2noc(C3CCCN(C(=O)c4ccccc4Br)C3)n2)o1 (configuration not stated) | . | . | . | . | . | .
O=C(Nc1cccc(-c2cccc(F)c2)c1)C1CCN(Cc2ccco2)CC1 | . | . | . | . | -4.91 | .
Cc1ccc(/C=N/N2CCN(Cc3ccccc3)CC2)cc1 | . | . | . | . | . | .
CCCCCCCNC(=O)c1ccc(N2CCC3(CC2)OCCO3)c([N+](=O)[O-])c1 | . | -6.83 | . | . | . | .
SMILES | KCNQ1 inh | KCNK9 block | KCNK3 inh | KCNQ1 act | Kir21 inh | hERG protect
COc1ccccc1CNCC(c1ccccc1)c1ccccc1 | . | . | . | . | -8.48 | .
CCCCCCn1c(C(C)NC(=O)c2ccco2)nc2ccccc21 (configuration not stated) | . | . | . | . | -9 | .
O=C(/C=C/c1ccc([N+](=O)[O-])cc1)c1cccnc1 | . | . | . | . | -4.3 | .
O=C1CN(C(=O)C2CCC(=O)N(CCc3ccc(Cl)cc3)C2)CCN1 (configuration not stated) | . | . | . | . | . | .
O=C(COC(=O)c1cc(Cl)ccc1[N+](=O)[O-])NCc1ccc(Cl)cc1Cl | . | -7.3 | . | . | . | .
O=C(C[C@H]1C/C=C\CC[C@H](Cc2ccc(F)cc2)C(=O)OC[C@@H](Cc2c[nH]c3ccccc23)NC1=O)NCCO | / | / | . | / | / | /
CN(Cc1ccccc1)C(=O)C1CCCN(Cc2ccc(Cl)cc2)C1 (configuration not stated) | . | . | . | . | -4.2 | .
O=C(Cn1cnnn1)NCc1ccccc1 | . | . | . | . | . | .
Cc1cc(N2CCCN(C)CC2)nc2cc(Cl)ccc12 | . | . | . | . | -4.6 | .
COc1ccc(/C=C/c2cc(-c3ccc(C)cc3)o[n+]2C)cc1 | 9 | . | . | . | . | .
O=c1[nH]cc(N=Cc2cc(Cl)cc(Cl)c2O)c(=O)[nH]1 | . | . | . | 18 | . | .
Cc1ccc(S(=O)(=O)N2CCOCC2)cc1NC(=O)COC(=O)CCOc1ccc(C(C)(C)C)cc1 | 8 | . | . | . | . | .
Cc1ccc(/C=C/C(=O)c2ccccc(=O)c2O)cc1C | . | . | . | 34 | . | 9.1
Cc1ccccc1NC(=S)NCCC(c1ccccc1)c1ccccc1 | 7 | . | . | . | . | .
Cc1ccc(C)c(N2CCN(c3ncccc3[N+](=O)[O-])CC2)c1 | . | -6.6 | . | . | . | .
COC(=O)c1cc(C)sc1NC(=O)CN1CCN(C(=O)c2ccco2)CC1 | . | . | . | . | . | .
CC(C)(C)c1ccc(OCCCC(=O)Nc2cccc(S(=O)(=O)N3CCOCC3)c2)cc1 | / | / | . | / | / | /
S=C(NCc1ccc2c(c1)OCO2)NC1CCN(Cc2ccccc2)CC1 | . | . | . | . | -12 | .
CCCCCSc1nnc2c(n1)OC(c1cccn1C)N(C(C)=O)c1ccccc1-2 (configuration not stated) | . | -9.75 | . | . | . | .
COc1cccc(CNC(=O)C(CC(C)C)NC(=O)c2ccccc2C)c1 (configuration not stated) | . | . | . | . | . | .
Cc1ccc(Nc2nnc(-c3ccc(N4CCOCC4)c([N+](=O)[O-])c3)c3ccccc23)cc1 | 7 | . | . | . | . | .
O=C(NC(=S)N1CCCC(C(F)(F)F)C1)c1ccc(F)cc1 (configuration not stated) | . | . | . | 13 | . | 11.4
O=C(NCC1COCCO1)c1cc(COc2ccc(F)cc2F)on1 (configuration not stated) | . | . | . | . | . | .
